Source: PubChem (The Scripps Research Institute Molecular Screening Center)
Shown is part of a subset that was picked to be rich in hits.
RORa inhibitor – blocks the human nuclear receptor RORA; AID 561; inhibition, % at 10 µM; CHO-K1 Gal4-RORA LBD luciferase reporter, luminescence; P35398; actives 0.43% (n = 65,000);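 active means inhibition above the mean of all tested compounds plus 3 SD, cut at about 52% in these data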;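 further: 0% = RORA-transfected cells with DMSO and 100% = mock-transfected cells lacking RORA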
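test system = CHO-K1 Gal4-RORA LBD luciferase reporter cells | dosing = 10 µM single point | times = 20 h compound treatment, 37 °C | signal = luciferase luminescence | read-out = % inhibition of basal luciferase versus +RORA/-RORA DMSO controls | benchmarks = mock-transfected cells as 100%, +RORA DMSO cells as 0% | replicates = tested once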
* marks the source's active call; other numbers are inactive results.

SMILES	RORa inhibitor
Cc1sc2ncn(CC(=O)NCC(=O)N3CCC4(CC3)OCCO4)c(=O)c2c1C	19.0
C[C@@]1(CO)[C@H](O)CC[C@@]2(C)[C@H]1CC[C@H]1C[C@@H]3C[C@@]12CC[C@]3(O)CO	82.0*
COCCOC(=O)C1=C(N)Oc2c(c(=O)oc3ccccc23)C1c1ccncc1 (centres undefined)	16.7
CC(C)c1cccc(C(C)C)c1OCCn1ccnc1	19.7
Cc1ccccc1-n1c(O)c(C=Nc2ccc(N(C)C)cc2)c(=O)[nH]c1=O	-3.9
C[C@H]1CCC/C=C/C2C[C@H](O)CC2[C@H](O)/C=C/C(=O)O1 (some centres undefined)	83.7*
CC(=O)C1(c2ccccc2)CCNCC1	-4.6
CC1=NOC2(C)Nc3ncnn3C(c3ccccc3)C12 (centres undefined)	14.5
Cc1ccc(Cl)cc1-n1c(O)c(C=NCCCN2CCOCC2)c(=O)[nH]c1=O	14.5
CN1CCN(CCC(C#N)(c2ccccc2)c2ccccc2)CC1	18.0
